In ChEMBL document CHEMBL4145496, “In vitro antiplasmodial efficacy of synthetic coumarin-triazole analogs” (Eur J Med Chem, 2018):
≈ marks a conversion by molar mass, not a printed value. Calls of active or inactive are those of the source. No cut-off for these calls is given here.

Experiments:
Plasmodium falciparum = assay: Antimalarial activity against chloroquine-sensitive Plasmodium falciparum 3D7 erythrocytic stage after 48 hrs by Giemsa staining-based microscopic analysis; format: functional, organism-based; conditions: 3D7, 48 h
Procedure, shortened: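 Parasites kept in human O+ erythrocytes in RPMI 1640 with HEPES, NaHCO3, L-glutamine, gentamicin and Albumax II, under 3% O2/4% CO2/93% N2 at 37 °C. DMSO stocks (1 mg/ml) diluted into gentamicin-free RPMI. Graded concentrations for 48 h at 37 °C, medium changed at 24 h, in triplicate. Parasites counted per about 4000 erythrocytes on Giemsa thin smears. IC50 taken from semi-log plots.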

[1] = Cytotoxicity against human HuH7 cells assessed as reduction in cell viability after 72 hrs by MTT assay; format: cell-based, Huh-7
Procedure, shortened: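 Huh-7 monolayers grown in DMEM at 37 °C in 5% CO2. Cells seeded at about 20,000 per well and left 24 h, then given fresh medium containing 1, 10, 20, 30, 50 or 100 μg/mL compound for 72 h. Viability read by MTT, absorbance at 570 nm.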

[2] = target: DNA gyrase (Escherichia coli) (UniProt P0AES6+P0AES4); assay: Inhibition of Escherichia coli DNA gyrase assessed as inhibition of enzyme-mediated supercoiling of relaxed pHOT1 DNA substrate at IC50 after 1 hr by ethidium bromide staining based agarose gel electrophoresis; format: protein-complex assay

IC50 (Plasmodium falciparum)	inhibition [2]	SMILES	CC50 at 72 h [1]
7.43 µg/mL (≈ 19.3 µM)	–	Cc1cc(=O)oc2cc(OCc3cn(-c4ccc(F)c(Cl)c4)nn3)ccc12	> 100 µg/mL
1.82 µg/mL (≈ 7.06 µM)	–	Cc1cc(=O)oc2cc(OCc3c[nH]nn3)ccc12	> 100 µg/mL
10.6 µg/mL (≈ 25.3 µM)	–	Cc1cc(=O)oc2cc(OCc3cn(-c4ccnc5cc(Cl)ccc45)nn3)ccc12	> 100 µg/mL
5 µg/mL (≈ 12 µM)	–	Cc1cc(=O)oc2cc(OCc3cn(-c4ccc(OC(F)(F)F)cc4)nn3)ccc12	> 100 µg/mL
3.36 µg/mL (≈ 11.2 µM)	–	Cc1cc(=O)oc2cc(OCc3cn(CCO)nn3)ccc12	> 100 µg/mL
12.8 µg/mL (≈ 35 µM)	–	Cc1cc(F)ccc1-n1cc(COc2ccc3c(C)cc(=O)oc3c2)nn1	> 100 µg/mL
0.893 µg/mL (≈ 2.47 µM)	Active	Cc1cc(C)cc(-n2cc(COc3ccc4c(C)cc(=O)oc4c3)nn2)c1	> 100 µg/mL
1.5 µg/mL (≈ 3.92 µM)	Active	Cc1ccc(-n2cc(COc3ccc4c(C)cc(=O)oc4c3)nn2)c(Cl)c1	> 100 µg/mL
6.86 µg/mL (≈ 18.1 µM)	–	Cc1cc(=O)oc2cc(OCc3cn(-c4ccccc4[N+](=O)[O-])nn3)ccc12	> 100 µg/mL
6.43 µg/mL (≈ 18.3 µM)	–	Cc1cc(=O)oc2cc(OCc3cn(-c4ccc(F)cc4)nn3)ccc12	> 100 µg/mL
2.23 µg/mL (≈ 5.68 µM)	–	Cc1cc(=O)oc2cc(OCc3cn(Cc4ccc([N+](=O)[O-])cc4)nn3)ccc12	> 100 µg/mL
11.1 µg/mL (≈ 26.1 µM)	–	COc1cc(-n2cc(COc3ccc4c(C)cc(=O)oc4c3)nn2)cc(OC)c1OC	> 100 µg/mL
2.48 µg/mL (≈ 7.06 µM)	–	Cc1cc(=O)oc2cc(OCc3cn(-c4ccccc4F)nn3)ccc12	> 100 µg/mL
3.3 µg/mL (≈ 10 µM)	–	COC(=O)Cn1cc(COc2ccc3c(C)cc(=O)oc3c2)nn1	> 100 µg/mL
9.46 µg/mL (≈ 26.9 µM)	–	Cc1cc(=O)oc2cc(OCc3cn(-c4cccc(F)c4)nn3)ccc12	> 100 µg/mL
8.94 µg/mL (≈ 24.3 µM)	–	Cc1cc(=O)oc2cc(OCc3cn(-c4ccccc4Cl)nn3)ccc12	> 100 µg/mL
4.16 µg/mL (≈ 10.7 µM)	–	CC(=O)Nc1ccc(-n2cc(COc3ccc4c(C)cc(=O)oc4c3)nn2)cc1	> 100 µg/mL
8.43 µg/mL (≈ 22.9 µM)	–	Cc1cc(=O)oc2cc(OCc3cn(-c4ccc(Cl)cc4)nn3)ccc12	> 100 µg/mL
15.4 µg/mL (≈ 41.7 µM)	–	Cc1cc(=O)oc2cc(OCc3cn(-c4ccc(F)cc4F)nn3)ccc12	> 100 µg/mL
0.763 µg/mL (≈ 1.94 µM)	Active	COc1ccc(-n2cc(COc3ccc4c(C)cc(=O)oc4c3)nn2)c(OC)c1	> 100 µg/mL
6.4 µg/mL (≈ 18.4 µM)	–	Cc1cc(=O)oc2cc(OCc3cn(Cc4ccccc4)nn3)ccc12	> 100 µg/mL
4.56 µg/mL (≈ 10.7 µM)	–	Cc1cc(=O)oc2cc(OCc3cn(-c4ccc(Oc5ccccc5)cc4)nn3)ccc12	> 100 µg/mL
